Most compounds without a hit are left out; they make up all but 1.5% or so of the library.
DAGLB inhibitor: blocks human DAGLB lipase activity | AID 504411 | 340,000 compounds, 0.059% hits | inhibition, % at 5.17 µM | Q8NCG7 | HEK293T DAGLB membrane lysate, EnzChek fluorogenic substrate; in the data active = inhibition above about 34%;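 note: 0% = enzyme with vehicle and 100% = wells lacking enzyme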
NRP1-CendR mod: NRP-1/CendR interaction modulation; O14786; FAM-RPARPAR peptide binding to NRP-1, fluorescence polarization; inhibition, % at 25 µM; 360,000 compounds, 0.85% hits; AID 602438;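 active = inhibition or corrected inhibition above about 18%, plus a signal ratio from 0.5 to 1.5, limit read from the data, passing the limit was not always enough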
UCH37 inh: human UCH37 deubiquitinating enzyme inhibition; Q9Y5K5; purified proteasome/UCH37, Ub-AMC cleavage fluorescence; inhibition, % (no concentration beside the values); 330,000 compounds, 0.33% hits;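 active = mean inhibition over replicate wells above about 20%, limit read from the data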;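 note: 0% = compound-free wells with enzyme and 100% = wells lacking proteasome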
Target sequence (Q9Y5K5 whole entry, looked up): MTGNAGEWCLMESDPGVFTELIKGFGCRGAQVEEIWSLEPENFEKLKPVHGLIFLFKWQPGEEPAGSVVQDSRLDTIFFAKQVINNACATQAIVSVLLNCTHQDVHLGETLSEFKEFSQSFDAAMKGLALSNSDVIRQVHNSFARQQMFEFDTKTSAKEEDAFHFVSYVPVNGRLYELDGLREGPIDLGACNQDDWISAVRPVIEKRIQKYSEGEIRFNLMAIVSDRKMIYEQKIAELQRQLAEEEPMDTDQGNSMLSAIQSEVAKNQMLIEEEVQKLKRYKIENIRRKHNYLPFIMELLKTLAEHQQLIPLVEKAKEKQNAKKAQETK
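Material: Human UCH37 enzyme supplied as purified proteasome complex | Schedule: 30 min compound-proteasome preincubation then 25 min substrate reaction, room temperature | Detection: AMC fluorescence from Ub-AMC cleavage, excitation 355 nm, emission 460 nm | Benchmarks: Wells without proteasome as full block, compound-free enzyme plus substrate as uninhibited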
CTSL1 counter: blocks F. hepatica cathepsin L1 in PFM18AAP counter-screen; inhibition, % at 5.96 µM; 300,000 compounds, 0.49% hits; recombinant F. hepatica cathepsin L1, Z-Leu-Arg-MCA fluorescence;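 active = inhibition above the mean of all tested compounds plus 3 SD, set per screening campaign, cut at about 17% in these data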;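 note: 0% = plate median of test compound wells and 100% = 1 µM Z-Phe-Ala-diazomethylketone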
MT1-MMP act inh: blocks activation of human MT1-MMP; AID 651647; P50281; HT1080 RFP-PRO-GFP cells, GFP/RFP ratio fluorescence, overnight; percent of plate control window, DMSO zero; 360,000 compounds, 0.061% hits; GFP/RFP ratio change, % at 20 µM;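 active = GFP/RFP ratio change of at least 30% with cell ATP level not reduced by more than half and red fluorescence within 50% of control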
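Compound: 20 µM single dose, 1% DMSO / System: HT1080 RFP-PRO-GFP cells / Controls: DMSO and RFP-L50D-GFP cell wells / Read-out basis: GFP/RFP fluorescence ratio / Schedule: overnight compound exposure at 37 °C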
Numbers without * were called inactive; nt = no result shown.

SMILES	DAGLB inhibitor	NRP1-CendR mod	UCH37 inh	CTSL1 counter	MT1-MMP act inh
NC(=S)N/N=C/c1cc([N+](=O)[O-])ccc1OCCOc1ccccc1	3.8	25.4*	nt	81.0*	-1.5
COc1cc(C(=O)NCC(=O)NN=C(C)/C=C/c2ccccc2)cc(OC)c1OC	nt	nt	-0.3	nt	nt
N/C(CCS(=O)(=O)c1ccc(Cl)cc1)=N\OC(=O)c1ccccc1C(F)(F)F	-1.8	0.6	3.1	18.6*	2.5
Cc1ccc2cc(C=NNC(=O)CN3CCCCC3)c(Cl)nc2c1	nt	nt	3.3	nt	nt
COc1ccc(CCN/C=C2/CC(=O)NC2=O)cc1OC	0.2	-0.1	1.7	24.9*	-1.5
CN(C(=O)COC(=O)c1nc(-c2ccccc2)n(-c2ccccc2)n1)C1CCS(=O)(=O)C1 (stereo not drawn)	1.0	39.8*	-0.4	-0.8	16.0
COC(=O)CSc1nnc([C@H](CC(C)C)NC(=O)OC(C)(C)C)o1	1.1	10.0	3.0	52.1*	-1.4
O=C(/C=C/c1ccco1)N1CCCC(c2ccccc2)C1 (stereo not drawn)	0.6	-19.9	26.4*	2.2	9.7
CC(C)C[C@H](NC(=O)C1CC(=O)N(c2ccc3c(c2)OCO3)C1)C(=O)NCc1ccco1 (stereo partly drawn)	-0.8	-7.3	4.2	27.0*	-4.0
COc1ccc(C(=O)NCC(=O)NN=C(C)c2ccco2)cc1OC	nt	nt	2.7	nt	nt
Clc1ccc(-n2nnc(-c3cccnc3)n2)cc1Cl	-5.4	-1.0	0.6	1.8	-1.5
CCOC(=O)NN=Cc1cn(Cc2ccc(F)cc2)c2ccccc12	nt	nt	6.7	nt	nt
CCCN(Cc1cc2cc(C)ccc2[nH]c1=O)C(=O)c1cccc([N+](=O)[O-])c1	-0.1	7.3	2.6	18.6*	1.2
COc1ccc(-c2cc(=Nc3nc(-c4ccccc4)c(C)s3)c3ccccc3o2)cc1O	nt	nt	2.7	nt	nt
Cc1nonc1NC(=O)CSc1nc2ccccc2[nH]1	-2.8	7.1	4.6	16.7*	0.6
NC(=S)NN=Cc1ccc(C=NNC(N)=S)cc1	nt	nt	-4.9	nt	nt
Cc1ccccc1Oc1ccc2c(c1)[C@@H]1C[C@H](N(C)C(=O)Nc3cc(Cl)cc(Cl)c3)[C@H]([C@H](C)O)C(=O)N1CC2	-4.6	35.1*	nt	nt	-1.8
CCOc1cc(NC(=S)NCCCN2CCOCC2)c(OCC)cc1NC(=O)c1ccccc1	1.1	-11.8	-411.8	0.7	2.9
CC(CC(=O)NC12CC3CC(CC(C3)C1)C2)=NNC(=O)c1cnccn1	nt	nt	-0.3	nt	nt
O=C(NN=Cc1ccc[nH]1)c1cc(-c2ccc(Cl)cc2)nc2ccccc12	nt	nt	3.3	nt	nt
COc1ccc(C=NNC(=O)c2cc(O)c(O)c(O)c2)cc1COc1ccc(C(=O)OCC(C)C)cc1	nt	nt	5.4	nt	nt
CC(CN1CCOCC1)OC(=O)c1ccc2c(c1)OCCO2 (stereo not drawn)	1.6	27.4*	-3.8	-3.8	-1.2
CCOCc1nnc(NC(=O)c2c(OC)cccc2OC)s1	1.9	20.3*	-1.0	-0.7	1.9
COC(=O)/C=C1\S/C(=N/N=Cc2ccc(Cl)cc2)NC1=O	nt	nt	8.1	nt	nt
CCOC(=O)Cc1csc(N/N=C\c2ccc(N(C)C)cc2)n1	12.6	3.8	nt	18.9*	0.8
SMILES	DAGLB inhibitor	NRP1-CendR mod	UCH37 inh	CTSL1 counter	MT1-MMP act inh
CC(=O)N/N=C/c1cc(C(C)(C)C)cc(/C=N/NC(C)=O)c1O	nt	35.0*	nt	5.0	-129.5
CC(=NNC(=O)CNC(=O)c1cccnc1)c1ccccc1	nt	nt	1.9	nt	nt
CCO[C@@H]1c2c(ccc3ccc(=O)oc23)OC(C)(C)[C@@H]1O	-1.9	31.5*	-71.1	nt	1.2
CCN(CC)CCNC(=O)c1ccc(NC(=O)c2cccc(S(=O)(=O)N3c4ccccc4CC3C)c2)cc1 (stereo not drawn)	3.1	29.5*	2.0	4.3	3.5
COc1ccc(-c2csc(N(CCCN(C)C)C(=O)c3ccc(C)cc3)n2)cc1	-3.0	-0.5	3.0	0.3	-7.9
Cc1ccc(C(=O)ON=CC2=C(Cl)c3ccccc3CC2)cc1	nt	nt	5.4	nt	nt
Cc1cc(C)cc(NC(=O)C2C3C=CC4(O3)C2C(=O)N(CCN2CCCCC2)C4C(=O)NC2CCCCC2)c1 (stereo not drawn)	-1.2	-5.2	0.9	19.0*	-3.4
CCCCCCCN1CCC(=O)N([C@H](CO)CC(C)C)CC1	-1.6	27.4*	-2.3	7.9	1.7
Cn1nnnc1SCc1nnc(-c2ccc(F)cc2)o1	-2.1	24.9*	4.2	-2.2	3.7
Cc1cccc(C)c1OCc1nc2ccccc2c(=O)n1N=Cc1c[nH]c2ccccc12	nt	nt	3.7	nt	nt
CN(C)C1=C(Cl)C(=O)N(c2ccc(Cl)c(Cl)c2)C1=O	6.8	8.0	1.1	38.3*	4.3
CCN(CC)CCn1c(NCc2cccc(OC)c2OC)nc2ccccc21	-2.4	21.2*	-0.9	4.4	-0.1
COc1ccccc1N1CCN(C(CNC(=O)c2ccc3c(c2)OCO3)c2cccnc2)CC1 (stereo not drawn)	2.7	29.0*	2.0	5.3	3.7
C#Cc1ccc(NC(=O)C2(C)CCN2C(=O)c2ccccc2CCc2ccccc2)cc1 (stereo not drawn)	nt	-2.9	nt	nt	-3.1
CN(c1ccc(OCC(=O)OCC(=O)Nc2ccc([N+](=O)[O-])cc2)cc1)S(=O)(=O)c1cccs1	0.5	32.4*	4.4	nt	-3.1
COc1ccc(C(C)=NN=C(N)N)c(OC)c1	nt	nt	3.5	nt	nt
O=C(NN=Cc1ccc[nH]1)c1c[nH]c2ccccc12	nt	nt	6.3	nt	nt
Cc1ccc2cc(CN(CCCN(C)C)C(=O)NCc3ccccc3)c(=O)[nH]c2c1C	-0.6	37.7*	-1.0	4.8	-11.3
C=CCOc1ccccc1C=Nn1nnnc1N	nt	nt	-2.4	nt	nt
Cn1c2ccccc2c2cc([N+](=O)[O-])ccc21	0.3	-1.6	1.5	2.8	-3.0
O=C(O)C1=C[C@H](c2ccc3c(c2)OCO3)C[C@H](OCCCCO)O1	-3.5	2.3	-2.9	-0.4	-1.9
CN1CCN(C2=C(NS(=O)(=O)c3cccs3)C(=O)c3ccccc3C2=O)CC1	2.2	-7.6	8.8	-3.7	5.7
O=C(C1=C[C@@H](c2ccc(Br)cc2)C[C@@H](OCCCCO)O1)N1CCN(Cc2ccc3c(c2)OCO3)CC1	-3.9	-4.8	29.9*	2.8	-0.2
CCN(CC)C(=O)Cn1cc(C(=O)C(=O)N2CCN(C)CC2)c2ccccc21	-3.5	-2.3	3.9	0.7	-2.6
O=C(Nc1ccccc1)ON=C1CCCc2occc21	nt	nt	1.8	nt	nt
O=C1OCC2=C1C(c1ccccc1)CC(=O)N2c1ccc(F)cc1 (stereo not drawn)	-1.3	-4.7	-0.8	2.1	2.1
COC(=O)c1c(NC(=O)CN(c2ccccc2)S(C)(=O)=O)sc2c1CCCC2	-0.6	27.0*	2.3	0.4	-3.5
COC(=O)c1[nH]c2cc(OC)ccc2c1NC(=O)c1ccc2c(c1)OCO2	-2.1	20.7*	-5.8	-1.0	0.4
COc1ccc(C(=O)NC2CC2)cc1OC1CCN(Cc2ccccc2)CC1	0.7	22.4*	4.1	nt	-4.6

From PubChem BioAssay
